The values that follow come from PMC10287037 (European journal of medicinal chemistry, 2023).

Read-outs that look alike come from different tables or passages of the source.

One assay concerns tubulin. Nature of the assay: Inhibition of tubulin assembly. Format: biochemical. Particulars: compared with 3d / CA-4.
In assay [1] the test system is PBL not stimulated with PHA. Nature of the assay: Cytotoxicity in resting human PBLs. Particulars: 72 h, read-out: IC50 (compound concentration required to inhibit cell growth by 50%). Format: cell-based. In short, it runs like this:
(§1)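 Healthy-donor human PBLs; non-adherent cells at 5×10^5 cells/mL in growth medium. Proliferating cultures received PHA; resting cultures used the same density without PHA. Graded compound concentrations from 10 mM DMSO stocks. Viability by MTT after 72 h incubation. IC50 is the concentration inhibiting cell growth by 50%.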

A further assay relates to PBL stimulated with PHA. Briefly: Cytotoxicity in PHA-stimulated human PBLs. It counts as cell-based. Particulars: 72 h, read-out: IC50 (compound concentration required to inhibit cell growth by 50%). In short, it runs like this:
as §1

Assay [2] concerns VL51 cells. Briefly: p-histone H3 staining of mitotic cells by flow cytometry. It counts as cell-based, human. Conditions: 24 h. The method in brief: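 VL51 lymphoma cells in RPMI-1640 with 20% FBS, penicillin-streptomycin-neomycin and 1% L-glutamine at 37 °C, 5% CO2. Seeded at 2.0×10^5 per well in 6-well plates, then treated 24 h at indicated concentrations. Harvested by centrifugation, fixed in 70% ice-cold ethanol, stained with anti-phospho-histone H3 antibody plus PI, and analysed by flow cytometry as % p-H3-positive (mitotic) cells.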
In general terms: In flow cytometry, cells or beads pass a laser one at a time.

In assay [3] the test system is A549, CCRF-CEM and VL51 cells. Nature of the assay: Apoptosis assay. Format: cell-based, human. Conditions: 48 h incubation; annexin-V/PI. In short, it runs like this: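 A549, CCRF-CEM and VL51 cultured at 37 °C, 5% CO2; lymphoma line in RPMI-1640 with 20% FBS, pen-strep-neomycin and 1% L-glutamine. Test compound from 10 mM DMSO stock, several concentrations, 48 h. Annexin-V Fluos kit per manufacturer: annexin-V-FITC (FL1) and PI (FL3) by flow cytometry. Apoptotic % = annexin-V+ plus annexin-V/PI double-positive cells; mean ± S.E.M., three independent experiments.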

For assay [4], the system named is VL51 cells. Nature of the assay: Mitochondrial membrane potential. Format: cell-based, human. Conditions: 24 h, 0.5 and 1.0 μM, VL51, JC-1. The method in brief:
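VL51 lymphoma cells were grown in RPMI-1640 with 20% FBS, pen-strep-neomycin and 1% L-glutamine at 37 °C, 5% CO2. Cells were treated 24 h with test compound diluted from a 10 mM DMSO stock. They were then labelled with JC-1 and analysed by flow cytometry in the FL1 and FL2 channels.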

The subject of another assay is leukemia cell lines. Nature of the assay: NCI five-dose screening, leukemia subpanel. Format: cell-based, human. Particulars: for GI50: Homo sapiens, read-out: GI50 values (range over subpanel). In short, it runs like this:
(§2)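 Run by NCI. Prescreen at 10^-5 M across 60 human lines from nine tumour types: leukemia, NSCLC, colon, CNS, melanoma, ovarian, renal, prostate, breast. GI50 is the concentration inhibiting cell growth by 50%. MG_MID is the arithmetic mean GI50 over tested lines; where 50% inhibition was not reached, the highest tested concentration was used.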

The subject of another assay is colon cancer subpanel. Nature of the assay: NCI five-dose screening, colon cancer subpanel. It counts as cell-based, human. Particulars: for GI50: Homo sapiens. The method in brief:
as §2

For a further assay, the system named is renal cancer subpanel. Nature of the assay: NCI five-dose screening, renal cancer subpanel. It counts as cell-based. Particulars: Homo sapiens, TK-10, read-out: GI50 (range over subpanel). In short, it runs like this: as §2
For the next assay, the system named is prostate cell lines. Briefly: NCI five-dose screening, prostate subpanel. It counts as cell-based. Particulars: Homo sapiens, read-out: GI50 values (range over subpanel). The method in brief: as §2
Assay [5] relates to VL51 (marginal zone lymphoma, MZL) cells. Nature of the assay: MTT cell proliferation assay, VL51. It counts as cell-based. Conditions: Homo sapiens, VL51, 72 h, bound stated. (In general: Tetrazolium dyes change colour on reduction, which living cells bring about.)
For assay [6], the system named is non-Hodgkin lymphoma (NHL) cells HBL1, SU-DHL-10, MINO, VL51. Briefly: MTT cell proliferation assay, panel of four NHL cell lines. Format: cell-based, human. Particulars: for reduction in the percentage of cellular proliferation: 1 μM, 72 h incubation, towards each cell line.
Assay [7] concerns tubulin (colchicine site). Briefly: Inhibition of [3H]colchicine binding to tubulin. Particulars: 5 μM inhibitor; 0.5 μM tubulin, 5.0 μM [3H]colchicine.

`COc1ccc(Cn2cc3c(c2-c2ccc(OC)cc2)CCCc2cnoc2-3)cc1` [3p, 8-(4-Methoxybenzyl)-7-(4-methoxyphenyl)-4,5,6,8-tetrahydropyrrolo[3’,4’:3,4]cyclohepta[1,2-d][1,2]oxazole]: in the assay on tubulin, the “fold less active on tubulin assembly” value is on record as “about 4 fold”.
With `COc1ccc(Cn2cc3c(c2-c2ccccc2)CCCc2cnoc2-3)cc1` [3d, 8-(4-Methoxybenzyl)-7-phenyl-4,5,6,8-tetrahydropyrrolo[3’,4’:3,4]cyclohepta[1,2-d][1,2]oxazole], the IC50 (in assay [1]; in the assay with PBL stimulated with PHA) was more than 10000 nM each time. Moreover, the “increase of mitotic cells (p-histone H3 positive)” value with VL51 cells [2] is “did not observe a significant increase of mitotic cells”. For the same molecule, the induction of apoptosis result in assay [3] is on record as “induced apoptosis to a lesser extent”. Besides, the “depolarization of the mitochondrial membrane” value (“depolarization” for short) in the assay on VL51 cells [4] is “slight depolarization of the mitochondrial membrane”.
Consider `COc1ccc(Cn2cc3c(c2-c2cc(OC)c(OC)c(OC)c2)CCCc2cnoc2-3)cc1N` [3z, 2-Methoxy-5-((7-(3,4,5-trimethoxyphenyl)-5,6-dihydropyrrolo[3’,4’:3,4]cyclohepta[1,2-d]isoxazol-8(4H)-yl)methyl)aniline], for which the 50% growth inhibitory concentration (GI50) in the assay on leukemia cell lines is 300 to 650 nM; with colon cancer subpanel (HCC 2998, read-out: GI50 (range over subpanel)), 380 to 560 nM; in the assay with renal cancer subpanel it was 360 to 840 nM; with prostate cell lines, 430 to 840 nM. Besides, the IC50 is less than 500 nM in assay [5]; 100 to 500 nM in assay [6] (Homo sapiens, 72 h, read-out: IC50 values (range over all four NHL cell lines)); more than 10000 nM in assay [1]; more than 10000 nM with PBL stimulated with PHA. In addition, the “reduction in the percentage of cellular proliferation” value in assay [6] is “higher than 50%”. Besides, in assay [3], the induction of apoptosis result is “massive apoptosis in a dose-dependent manner”. In the assay with VL51 cells [4], the “depolarization” value is “depolarization was extensive”.
Turning to `COc1ccc(Cn2cc3c(c2-c2cc(OC)c(OC)c(OC)c2)CCCc2cnoc2-3)cc1` [3u, 8-(4-Methoxybenzyl)-7-(3,4,5-trimethoxyphenyl)-4,5,6,8-tetrahydropyrrolo[3’,4’:3,4]cyclohepta[1,2-d][1,2]oxazole], the concentration for 50% growth inhibition (GI50) in the assay with leukemia cell lines lay in the range of 350 to 1560 nM; with colon cancer subpanel (read-out: GI50 values (range over subpanel)), 390 to 1610 nM. Moreover, the “calculated MG_MID for subpanel” value is 0.65 µM in the assay with leukemia cell lines (leukemia subpanel) and 0.88 µM with colon cancer subpanel (colon cancer subpanel). Besides, the IC50 is less than 500 nM in assay [5], more than 10000 nM in assay [1] and more than 10000 nM in the assay with PBL stimulated with PHA. Further, the “reduction in the percentage of cellular proliferation” value in [6] is on record as “higher than 50%”. Moreover, the induction of apoptosis entry in assay [3] is “massive apoptosis in a dose-dependent manner”. Besides, the “depolarization” value in the assay on VL51 cells [4] is “depolarization was extensive”.
Take `COc1ccc(/C=C\c2cc(OC)c(OC)c(OC)c2)cc1O` [CA-4, combretastatin A-4]: the “Inhibition of colchicine binding % Inhibition ± SD” value in [7] came out at 98 ± 2%.

By GI50 is commonly meant the concentration that inhibits growth by half.
